Laboratory results reported in ChEMBL document CHEMBL3739352, “Anticonvulsant activity, crystal structures, and preliminary safety evaluation of N-trans-cinnamoyl derivatives of selected (un)modified aminoalkanols” (Eur J Med Chem, 2016).
Calls of active or inactive are those of the source. The calls are words filed in the database; no cut-off is given here.

Key:
[1] = system: Salmonella typhimurium; test: Mutagenicity in Salmonella typhimurium TA100 assessed as number of revertants at 20 ug/plate by Ames test (reference value: 77 +/-4); format: toxicity, organism-based; settings: salmonella enterica subsp. enterica serovar typhimurium
Procedure, shortened: (§1)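 Salmonella TA100 preincubation Ames assay: overnight-type 12 h broth culture at 37 °C, compound in DMSO at final 4–1000 per plate, top agar with trace histidine, glucose minimal agar, 48 h at 37 °C. Revertant colonies per plate were counted, with a DMSO negative control and a sodium azide positive control. Three independent repetitions were run.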

[2] = system: Mus musculus; test: Anticonvulsant activity in albino Carworth Farms No.1 mouse assessed as protection against subcutaneous dosed pentetrazol-induced seizures at 100 mg/kg, ip after 0.5 hrs; format: functional, organism-based
Procedure, shortened: (§2)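 Mouse i.p. screen in Carworth Farms No.1 albino mice at 30, 100 or 300 mg/kg in 0.5% methylcellulose. Testing was at 0.5 and 4 h after injection, by maximal electroshock or by subcutaneous pentetrazol challenge. Scoring was number protected / number used.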

[3] = system: Mus musculus; test: Anticonvulsant activity in albino Carworth Farms No.1 mouse assessed as protection against maximal electroshock-induced seizures at 300 mg/kg, ip after 0.5 hrs; format: functional, organism-based; procedure, shortened: as §2
[4] = system: Salmonella typhimurium; test: Mutagenicity in Salmonella typhimurium TA1535 assessed as number of revertants at 4 ug/plate by Ames test (reference value: 10 +/- 3); format: toxicity, organism-based; settings: salmonella enterica subsp. enterica serovar typhimurium
[5] = system: Mus musculus; test: Neurotoxicity in albino Carworth Farms No.1 mouse at 300 mg/kg, ip after 4 hrs by rotarod test; format: toxicity, organism-based; settings: in vivo
Procedure, shortened: (§3)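 Mice (albino Carworth Farms No.1) were dosed i.p. at 30, 100 or 300 mg/kg in 0.5% methylcellulose. They were tested 0.5 and 4 h later on a 1-inch knurled rod rotating at 6 rpm. Neurotoxicity was scored if a mouse could not stay on the rod for at least 1 min in each of three trials. Results are given as animals toxic/animals tested, with deaths noted.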

[6] = Lipophilicity of the compound using 95% methanol in water at 1 mg/ml by RT-TLC analysis; format: physicochemical; settings: buffer
Procedure, shortened: (§4)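 Reversed-phase TLC with a methanol–water mobile phase at the stated methanol content (v/v). Compounds were spotted from 1 mg/mL methanol solutions after 1 h chamber saturation and located under UV light. Rf was measured and RM = log(1/Rf − 1) calculated.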

[7] = system: Salmonella typhimurium; test: Mutagenicity in Salmonella typhimurium TA1535 assessed assessed as mutagenic index at 100 ug/plate by Ames test; format: toxicity, organism-based; settings: salmonella enterica subsp. enterica serovar typhimurium
[8] = system: Salmonella typhimurium; test: Mutagenicity in Salmonella typhimurium TA1535 assessed as assessed as mutagenic index at 20 ug/plate by Ames test; format: toxicity, organism-based; settings: salmonella enterica subsp. enterica serovar typhimurium
Procedure, shortened: (§5)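 Ames preincubation test. Strain culture was grown 12 h at 37 °C in nutrient broth, then mixed with compound in DMSO (final 4, 20, 100, 500, 1000 per plate) and buffer in top agar with trace histidine. This was plated on glucose minimal agar for 48 h at 37 °C. Mutagenic index = revertants with compound / DMSO control revertants, from three independent repeats.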

[9] = system: Salmonella typhimurium; test: Mutagenicity in Salmonella typhimurium TA100 assessed as mutagenic index at 100 ug/plate by Ames test; format: toxicity, organism-based; settings: salmonella enterica subsp. enterica serovar typhimurium; procedure, shortened: as §5
[10] = system: Salmonella typhimurium; test: Mutagenicity in Salmonella typhimurium TA100 assessed as number of revertants at 4 ug/plate by Ames test (reference value: 77 +/-4); format: toxicity, organism-based; settings: salmonella enterica subsp. enterica serovar typhimurium; procedure, shortened: as §1
[11] = system: Mus musculus; test: Anticonvulsant activity in albino Carworth Farms No.1 mouse assessed as protection against subcutaneous dosed pentetrazol-induced seizures at 100 mg/kg, ip after 4 hrs; format: functional, organism-based; procedure, shortened: as §2
[12] = system: Salmonella typhimurium; test: Mutagenicity in Salmonella typhimurium TA100 assessed as number of revertants at 100 ug/plate by Ames test (reference value: 77 +/-4); format: toxicity, organism-based; settings: salmonella enterica subsp. enterica serovar typhimurium; procedure, shortened: as §1
[13] = system: Mus musculus; test: Anticonvulsant activity in albino Carworth Farms No.1 mouse assessed as protection against maximal electroshock-induced seizures at 300 mg/kg, ip after 4 hrs; format: functional, organism-based; procedure, shortened: as §2
[14] = Lipophilicity of the compound using 65% methanol in water at 1 mg/ml by RT-TLC analysis; format: physicochemical; settings: buffer; procedure, shortened: as §4
[15] = system: Mus musculus; test: Anticonvulsant activity in albino Carworth Farms No.1 mouse assessed as protection against maximal electroshock-induced seizures at 100 mg/kg, ip after 4 hrs; format: functional, organism-based; procedure, shortened: as §2
[16] = system: Salmonella typhimurium; test: Mutagenicity in Salmonella typhimurium TA1535 assessed as number of revertants at 20 ug/plate by Ames test (reference value: 10 +/- 3); format: toxicity, organism-based; settings: salmonella enterica subsp. enterica serovar typhimurium
[17] = system: Salmonella typhimurium; test: Mutagenicity in Salmonella typhimurium TA1535 assessed as number of revertants at 100 ug/plate by Ames test (reference value: 10 +/- 3); format: toxicity, organism-based; settings: salmonella enterica subsp. enterica serovar typhimurium
[18] = system: Mus musculus; test: Neurotoxicity in albino Carworth Farms No.1 mouse at 300 mg/kg, ip after 0.5 hrs by rotarod test; format: toxicity, organism-based; settings: in vivo; procedure, shortened: as §3
[19] = system: Salmonella typhimurium; test: Mutagenicity in Salmonella typhimurium TA100 assessed as number of revertants at 1000 ug/plate by Ames test (reference value: 77 +/-4); format: toxicity, organism-based; settings: salmonella enterica subsp. enterica serovar typhimurium; procedure, shortened: as §1
[20] = system: Salmonella typhimurium; test: Mutagenicity in Salmonella typhimurium TA100 assessed as mutagenic index at 500 ug/plate by Ames test; format: toxicity, organism-based; settings: salmonella enterica subsp. enterica serovar typhimurium; procedure, shortened: as §5
[21] = system: Salmonella typhimurium; test: Mutagenicity in Salmonella typhimurium TA1535 assessed as assessed as mutagenic index at 4 ug/plate by Ames test; format: toxicity, organism-based; settings: salmonella enterica subsp. enterica serovar typhimurium; procedure, shortened: as §5
[22] = system: Salmonella typhimurium; test: Mutagenicity in Salmonella typhimurium TA100 assessed as mutagenic index at 20 ug/plate by Ames test; format: toxicity, organism-based; settings: salmonella enterica subsp. enterica serovar typhimurium; procedure, shortened: as §5
[23] = system: Salmonella typhimurium; test: Mutagenicity in Salmonella typhimurium TA98 assessed as number of revertants at 500 ug/plate by Ames test (reference value: 23 +/- 3); format: toxicity, organism-based; settings: salmonella enterica subsp. enterica serovar typhimurium
[24] = system: Salmonella typhimurium; test: Mutagenicity in Salmonella typhimurium TA100 assessed as assessed as mutagenic index at 1000 ug/plate by Ames test; format: toxicity, organism-based; settings: salmonella enterica subsp. enterica serovar typhimurium; procedure, shortened: as §5
[25] = system: Salmonella typhimurium; test: Mutagenicity in Salmonella typhimurium TA1535 assessed as mutagenic index at 1000 ug/plate by Ames test; format: toxicity, organism-based; settings: salmonella enterica subsp. enterica serovar typhimurium
[26] = system: Salmonella typhimurium; test: Mutagenicity in Salmonella typhimurium TA98 assessed as mutagenic index at 4 ug/plate by Ames test; format: toxicity, organism-based; settings: salmonella enterica subsp. enterica serovar typhimurium
[27] = system: Salmonella typhimurium; test: Mutagenicity in Salmonella typhimurium TA1535 assessed as number of revertants at 500 ug/plate by Ames test (reference value: 10 +/- 3); format: toxicity, organism-based; settings: salmonella enterica subsp. enterica serovar typhimurium
[28] = system: Mus musculus; test: Anticonvulsant activity in albino Carworth Farms No.1 mouse assessed as protection against subcutaneous dosed pentetrazol-induced seizures at 30 mg/kg, ip after 4 hrs; format: functional, organism-based; procedure, shortened: as §2
[29] = system: Salmonella typhimurium; test: Mutagenicity in Salmonella typhimurium TA100 assessed as mutagenic index at 4 ug/plate by Ames test; format: toxicity, organism-based; settings: salmonella enterica subsp. enterica serovar typhimurium; procedure, shortened: as §5
[30] = system: Salmonella typhimurium; test: Mutagenicity in Salmonella typhimurium TA100 assessed as number of revertants at 500 ug/plate by Ames test (reference value: 77 +/-4); format: toxicity, organism-based; settings: salmonella enterica subsp. enterica serovar typhimurium; procedure, shortened: as §1
[31] = system: Salmonella typhimurium; test: Mutagenicity in Salmonella typhimurium TA98 assessed as mutagenic index at 500 ug/plate by Ames test; format: toxicity, organism-based; settings: salmonella enterica subsp. enterica serovar typhimurium
[32] = Lipophilicity of the compound at 1 mg/ml by RT-TLC analysis relative to 0% methanol; format: physicochemical; settings: methanol/water
Procedure, shortened: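 Reversed-phase TLC used methanol–water mobile phases of 95–65% methanol. Compounds were applied from 1 mg/mL methanol solutions after 1 h chamber saturation, with UV detection. RM = log(1/Rf − 1) was calculated at each methanol level and extrapolated linearly (RM = RM0 + bC) to 0% methanol to give RM0.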

[33] = system: Mus musculus; test: Anticonvulsant activity in albino Carworth Farms No.1 mouse assessed as protection against maximal electroshock-induced seizures at 30 mg/kg, ip after 0.5 hrs; format: functional, organism-based; procedure, shortened: as §2
[34] = Lipophilicity of the compound using 90% methanol in water at 1 mg/ml by RT-TLC analysis; format: physicochemical; settings: buffer; procedure, shortened: as §4

Rm [6]	Rm [14]	SMILES	Activity [1]	Activity [2]	Activity [3]	Activity [4]	Activity [5]	Activity_index [7]	Activity_index [8]	Activity_index [9]	Activity [10]	Activity [11]	Activity [12]	Activity [13]	Activity [15]	Activity [16]	Activity [17]	Activity [18]	Activity [19]	Activity_index [20]	further results
-0.69	0.02	CC(O)CNC(=O)/C=C/c1ccccc1 (racemic)	70	inactive	Active	12	Non-toxic	1.2	1.3	0.9	68	inactive	67	inactive	inactive	13	12	Non-toxic	73	0.8	Activity_index [21]: 1.2; Activity_index [22]: 0.9; Activity [23]: 21; Activity_index [24]: 1; Activity_index [25]: 1.4; Activity_index [26]: 1.1; Activity [27]: 14; Activity [28]: inactive; Activity_index [29]: 0.9; Activity [30]: 65; Activity_index [31]: 0.9; Rm [32]: 1.512; Activity [33]: inactive; Rm [34]: -0.58
-0.63	0.31	CC(C)C(CO)NC(=O)/C=C/c1ccccc1 (racemic)	75	inactive	Active	5	Non-toxic	0.6	0.6	1	83	inactive	80	Active	inactive	6	6	Non-toxic	80	1	Activity_index [21]: 0.5; Activity_index [22]: 1; Activity [23]: 16; Activity_index [24]: 1; Activity_index [25]: 0.7; Activity_index [26]: 0.9; Activity [27]: 7; Activity [28]: inactive; Activity_index [29]: 1.1; Activity [30]: 79; Activity_index [31]: 0.8; Rm [32]: 2.219; Activity [33]: inactive; Rm [34]: -0.45
